From ChEMBL document CHEMBL1149705, “Synthesis and antimicrobial evaluation of new chalcones containing piperazine or 2,5-dichlorothiophene moiety” (2007)
In brackets after ≈: the same amount, converted by molar mass.

Legend:
Assay type in all cases: functional
Pichia kudriavzevii [1] = test: Antifungal activity against Candida krusei GO3 at 250 ug/ml after 48 hrs by agar well diffusion technique; conditions: read-out: IZ
Nakaseomyces glabratus [2] = test: Antifungal activity against Candida glabrata HO3 after 48 hrs by agar well diffusion technique
Nakaseomyces glabratus [3] = test: Antifungal activity against Candida glabrata HO3 at 250 ug/ml after 48 hrs by agar well diffusion technique; conditions: read-out: IZ
Candida albicans [4] = test: Antifungal activity against Candida albicans after 48 hrs by agar well diffusion technique
Proteus vulgaris = test: Antibacterial activity against Proteus vulgaris at 250 ug/ml after 48 hrs by agar well diffusion technique; conditions: read-out: IZ
Method in brief: (§1)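 Cup-plate agar well diffusion on nutrient agar, set for 1–1.5 h. Cups of 10 mm were bored with a sterile cork borer, and test solution was added by sterile syringe. Plates were incubated at 37 °C for 48 h. The read-out was inhibition zone diameter in mm, graded 0–6 mild, 7–13 moderate and 14–26 efficacy. Ciprofloxacin was the standard; 10% DMSO served as solvent control.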

Staphylococcus aureus = test: Antibacterial activity against Staphylococcus aureus 209p at 250 ug/ml after 48 hrs by agar well diffusion technique; conditions: read-out: IZ; method in brief: as §1
Klebsiella pneumoniae = test: Antibacterial activity against Klebsiella pneumoniae at 250 ug/ml after 48 hrs by agar well diffusion technique; conditions: read-out: IZ; method in brief: as §1
Escherichia coli = test: Antibacterial activity against Escherichia coli ESS 2231 at 250 ug/ml after 48 hrs by agar well diffusion technique; conditions: read-out: IZ; method in brief: as §1
Pichia kudriavzevii [5] = test: Antifungal activity against Candida krusei GO3 after 48 hrs by agar well diffusion technique
Candida albicans [6] = test: Antifungal activity against Candida albicans at 250 ug/ml after 48 hrs by agar well diffusion technique; conditions: read-out: IZ
Aspergillus fumigatus = test: Antifungal activity against Aspergillus fumigatus at 250 ug/ml after 48 hrs by agar well diffusion technique; conditions: read-out: IZ; method in brief: as §1

Row | SMILES | zone of inhibition at 250 µg/mL (Pichia kudriavzevii [1]) | MIC50 (Nakaseomyces glabratus [2]) | zone of inhibition at 250 µg/mL (Nakaseomyces glabratus [3]) | MIC50 (Candida albicans [4]) | zone of inhibition at 250 µg/mL (Proteus vulgaris) | zone of inhibition at 250 µg/mL (Staphylococcus aureus) | zone of inhibition at 250 µg/mL (Klebsiella pneumoniae) | zone of inhibition at 250 µg/mL (Escherichia coli) | MIC50 (Pichia kudriavzevii [5]) | zone of inhibition at 250 µg/mL (Candida albicans [6]) | zone of inhibition at 250 µg/mL (Aspergillus fumigatus)
1 | O=C(/C=C/C=C/c1ccccc1)c1ccc(N2CCNCC2)cc1 | 14 mm | 75 µg/mL (≈ 236 µM) | 6 mm | 90 µg/mL (≈ 283 µM) | 8 mm | 10 mm | 5 mm | 16 mm | 60 µg/mL (≈ 188 µM) | 9 mm | 14 mm
2 | O=C(/C=C/c1ccccc1)c1ccc(N2CCNCC2)cc1 | 24 mm | 7.57 µg/mL (≈ 25.9 µM) | 24 mm | 4.56 µg/mL (≈ 15.6 µM) | 20 mm | 22 mm | 18 mm | 24 mm | 5.38 µg/mL (≈ 18.4 µM) | 24 mm | 22 mm
3 | O=C(/C=C/c1ccccc1)c1cc(Cl)sc1Cl | 26 mm | 4.65 µg/mL (≈ 16.4 µM) | 26 mm | 2.22 µg/mL (≈ 7.84 µM) | 22 mm | 18 mm | 18 mm | 20 mm | 3.17 µg/mL (≈ 11.2 µM) | 26 mm | 24 mm
4 | Cc1cccc(/C=C/C(=O)c2ccc(N3CCNCC3)cc2)c1 | 24 mm | 9.94 µg/mL (≈ 32.4 µM) | 22 mm | 6.89 µg/mL (≈ 22.5 µM) | 20 mm | 24 mm | 16 mm | 22 mm | 5.69 µg/mL (≈ 18.6 µM) | 16 mm | 20 mm
5 | Cc1ccc(/C=C/C(=O)c2ccc(N3CCNCC3)cc2)cc1 | 22 mm | 7.66 µg/mL (≈ 25 µM) | 24 mm | 8.75 µg/mL (≈ 28.6 µM) | 14 mm | 16 mm | 14 mm | 14 mm | 7.02 µg/mL (≈ 22.9 µM) | 22 mm | 18 mm
6 | COc1ccc(/C=C/C(=O)c2cc(Cl)sc2Cl)cc1 | 18 mm | 16.4 µg/mL (≈ 52.3 µM) | 18 mm | 5 µg/mL (≈ 16 µM) | 14 mm | 14 mm | 16 mm | 18 mm | 18.2 µg/mL (≈ 58 µM) | 20 mm | 22 mm
7 | O=C(/C=C/c1ccc(Cl)cc1)c1cc(Cl)sc1Cl | 22 mm | 40 µg/mL (≈ 126 µM) | 14 mm | 4.65 µg/mL (≈ 14.6 µM) | 14 mm | 14 mm | 8 mm | 16 mm | 70 µg/mL (≈ 220 µM) | 24 mm | 18 mm
8 | COc1ccc(/C=C/C(=O)c2ccc(N3CCNCC3)cc2)cc1 | 14 mm | 16.2 µg/mL (≈ 50.4 µM) | 18 mm | 9.12 µg/mL (≈ 28.3 µM) | 14 mm | 24 mm | 16 mm | 22 mm | 50 µg/mL (≈ 155 µM) | 22 mm | 18 mm
9 | COc1cc(/C=C/C(=O)c2ccc(N3CCNCC3)cc2)cc(OC)c1OC | 12 mm | 60 µg/mL (≈ 157 µM) | 9 mm | 65 µg/mL (≈ 170 µM) | 6 mm | 6 mm | 9 mm | 8 mm | 75 µg/mL (≈ 196 µM) | 9 mm | 12 mm
10 | Cc1cccc(/C=C/C(=O)c2cc(Cl)sc2Cl)c1 | 22 mm | 65 µg/mL (≈ 219 µM) | 14 mm | 51.1 µg/mL (≈ 172 µM) | 6 mm | 11 mm | 10 mm | 20 mm | 42.3 µg/mL (≈ 142 µM) | 10 mm | 20 mm
11 | O=C(/C=C/c1ccc(Cl)cc1)c1ccc(N2CCNCC2)cc1 | 20 mm | 60 µg/mL (≈ 184 µM) | 14 mm | 55 µg/mL (≈ 168 µM) | 16 mm | 18 mm | 14 mm | 22 mm | 60 µg/mL (≈ 184 µM) | 18 mm | 12 mm
12 | O=C(/C=C/c1cccc([N+](=O)[O-])c1)c1ccc(N2CCNCC2)cc1 | 18 mm | 16.8 µg/mL (≈ 49.8 µM) | 18 mm | 6.75 µg/mL (≈ 20 µM) | 18 mm | 24 mm | 14 mm | 26 mm | 18.6 µg/mL (≈ 55 µM) | 16 mm | 20 mm
13 | Cc1ccc(/C=C/C(=O)c2cc(Cl)sc2Cl)cc1 | 10 mm | 80 µg/mL (≈ 269 µM) | 12 mm | 70 µg/mL (≈ 236 µM) | 9 mm | 12 mm | 8 mm | 16 mm | 70 µg/mL (≈ 236 µM) | 16 mm | 6 mm
14 | COc1cc(/C=C/C(=O)c2cc(Cl)sc2Cl)cc(OC)c1OC | 22 mm | 45.1 µg/mL (≈ 121 µM) | 20 mm | 78 µg/mL (≈ 209 µM) | 12 mm | 12 mm | 6 mm | 14 mm | 40.1 µg/mL (≈ 108 µM) | 6 mm | 14 mm
15 | O=C(/C=C/c1cccc([N+](=O)[O-])c1)c1cc(Cl)sc1Cl | 12 mm | 50 µg/mL (≈ 152 µM) | 14 mm | 5.97 µg/mL (≈ 18.2 µM) | 18 mm | 24 mm | 20 mm | 22 mm | 50 µg/mL (≈ 152 µM) | 18 mm | 16 mm
16 | O=C(/C=C/C=C/c1ccccc1)c1cc(Cl)sc1Cl | 16 mm | 60 µg/mL (≈ 194 µM) | 16 mm | 75 µg/mL (≈ 243 µM) | 11 mm | 9 mm | 7 mm | 16 mm | 55.6 µg/mL (≈ 180 µM) | 8 mm | 20 mm
17 | O=C(O)c1cn(C2CC2)c2cc(N3CCNCC3)c(F)cc2c1=O [CIPROFLOXACIN] | – | – | – | – | 24 mm | 22 mm | 24 mm | – | – | – | 24 mm
18 | OC(Cn1cncn1)(Cn1cncn1)c1ccc(F)cc1F [FLUCONAZOLE] | 29 mm | 50 µg/mL (≈ 163 µM) | 29 mm | 50 µg/mL (≈ 163 µM) | – | – | – | – | 50 µg/mL (≈ 163 µM) | 29 mm | –
